Reference: ChEMBL document CHEMBL5036342, “Indomethacin-based PROTACs as pan-coronavirus antiviral agents” (Eur J Med Chem, 2021)

Assays:
Vero C1008 = test: Cytotoxicity against African green monkey Vero E6 cells assessed as reduction of cell viability measured after 72 hrs by MTT assay; format: cell-based; settings: chlorocebus sabaeus, vero c1008, 72 h
Method in brief: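 Uninfected Vero E6 cells were exposed to compound for 72 h and viability read by MTT. CC50 is the concentration reducing viability by 50%.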

[1] = Selectivity index, ratio of CC50 for cytotoxicity against African green monkey Vero E6 cells to EC50 for antiviral activity against SARS-COV2/Padova/2020 infected in African green monkey Vero E6 cells; format: toxicity, cell-based, Vero C1008; settings: read-out: Ratio CC50/EC50
MRC5 = test: Cytotoxicity against human MRC5 cells assessed as reduction in cell viability measured after 72 hrs by MTT assay; format: cell-based; settings: mrc5, 72 h
Method in brief: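 MRC-5 cells were exposed to compound for 72 h and viability read by MTT. CC50 is the concentration reducing viability by 50%.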

SARS-CoV-2 [2] = test: Antiviral activity against SARS-CoV-2/NL/2020 infected in African green monkey Vero E6 cells assessed as inhibition of plaque formation measured after 3 days by Plaque reduction assay; format: functional, organism-based; settings: Severe acute respiratory syndrome coronavirus 2, NL/2020, Vero C1008, 72 h
Human coronavirus 229E = test: Antiviral activity against Human coronavirus 229E infected in human MRC5 cells assessed as inhibition of plaque formation measured after 3 days by Plaque reduction assay; format: functional, organism-based; settings: MRC5, 72 h
Method in brief: (§1)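 MRC-5 cells were seeded at 6×10^4 per well and infected the next day with 80 PFU per well. After the inoculum was removed, the overlay held graded compound concentrations, 3% FBS and 0.6% methylcellulose. Monolayers were fixed and stained after 3 days, and plaques counted. EC50 is the concentration giving 50% plaque inhibition, with 95% profile-likelihood CI. n = 3 independent experiments in duplicate.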

[3] = Selectivity index, ratio of CC50 for cytotoxicity against African green monkey Vero E6 cells to EC50 for antiviral activity against SARS-COV2/NL/2020 infected in African green monkey Vero E6 cells; format: toxicity, cell-based, Vero C1008; settings: read-out: Ratio CC50/EC50
Human coronavirus OC43 = test: Antiviral activity against Human coronavirus OC43 infected in human MRC5 cells assessed as inhibition of plaque formation measured after 3 days by Plaque reduction assay; format: functional, cell-based; settings: Betacoronavirus 1, MRC5, 72 h; method in brief: as §1
SARS-CoV-2 [4] = test: Antiviral activity against SARS-COV2/Padova/2020 infected in African green monkey Vero E6 cells assessed as inhibition of plaque formation measured after 3 days by Plaque reduction assay; format: functional, organism-based; settings: Severe acute respiratory syndrome coronavirus 2, Padova/2020, Vero C1008, 72 h
Canine coronavirus = test: Antiviral activity against Canine coronavirus infected in dog A-72 cells assessed as inhibition of viral replication; format: functional, cell-based; settings: Alphacoronavirus 1, A-72
SARS-CoV-2 [5] = test: Antiviral activity against SARS-CoV-2 infected in African green monkey Vero E6 cells assessed as reduction in virus induced cytopathic effect measured after 4 days by MTT assay; format: functional, organism-based; settings: Severe acute respiratory syndrome coronavirus 2, Vero C1008, 96 h
[6] = Cytotoxicity against African green monkey Vero E6 cells infected with SARS-CoV-2 assessed as reduction of cell viability measured after 48 hrs by MTT assay; format: cell-based, Vero C1008; settings: chlorocebus sabaeus
SARS-CoV = test: Antiviral activity against SARS-CoV infected in African green monkey Vero E6 cells assessed as inhibition of viral replication; format: functional, organism-based; settings: Severe acute respiratory syndrome-related coronavirus, Vero C1008

COc1ccc2c(c1)c(CC(=O)NCCN1CCN(C(=O)CCC(=O)N[C@H](C(=O)N3C[C@H](O)C[C@H]3C(=O)N[C@@H](C)c3ccc(-c4scnc4C)cc3)C(C)(C)C)CC1)c(C)n2C(=O)c1ccc(Cl)cc1
CC50 (Vero C1008): > 250 µM | selectivity ratio [1]: > 8 | CC50 (MRC5): 238 µM | EC50 (SARS-CoV-2 [2]): 21.5 µM | EC50 (Human coronavirus 229E): 3.2 µM | selectivity ratio [3]: > 12 | EC50 (Human coronavirus OC43): 2.5 µM | EC50 (SARS-CoV-2 [4]): 29.8 µM

COc1ccc2c(c1)c(CC(=O)O)c(C)n2C(=O)c1ccc(Cl)cc1 [INDOMETHACIN]
CC50 (Vero C1008): > 500 µM | EC50 (SARS-CoV-2 [2]): 94.9 µM | IC50 (Canine coronavirus): 5 µM | LC50 (Canine coronavirus; read-out: LD50 (the source's name)): 550 µM | selectivity ratio [3]: > 5 | EC50 (SARS-CoV-2 [5]): > 400 µM | CC50 at 48 h [6]: > 100 µM | IC50 (SARS-CoV): 50 µM

COc1ccc2c(c1)c(CC(=O)NCCCCCCC(=O)N[C@H](C(=O)N1C[C@H](O)C[C@H]1C(=O)N[C@@H](C)c1ccc(-c3scnc3C)cc1)C(C)(C)C)c(C)n2C(=O)c1ccc(Cl)cc1
CC50 (Vero C1008): > 200 µM | selectivity ratio [1]: > 8 | CC50 (MRC5): > 250 µM | EC50 (SARS-CoV-2 [2]): 18.1 µM | EC50 (Human coronavirus 229E): 36.5 µM | selectivity ratio [3]: > 11 | EC50 (Human coronavirus OC43): 4.7 µM | EC50 (SARS-CoV-2 [4]): 25.4 µM

CCC(CC)COC(=O)[C@H](C)N[P@](=O)(OC[C@H]1O[C@@](C#N)(c2ccc3c(N)ncnn23)[C@H](O)[C@@H]1O)Oc1ccccc1 [REMDESIVIR]
CC50 (Vero C1008): 373 µM | selectivity ratio [1]: 1490 | EC50 (SARS-CoV-2 [2]): 0.15 µM | selectivity ratio [3]: 2490 | EC50 (SARS-CoV-2 [4]): 0.25 µM

COc1ccc2c(c1)c(CC(=O)NCCOCCOCC(=O)N[C@H](C(=O)N1C[C@H](O)C[C@H]1C(=O)N[C@@H](C)c1ccc(-c3scnc3C)cc1)C(C)(C)C)c(C)n2C(=O)c1ccc(Cl)cc1
CC50 (Vero C1008): > 200 µM | selectivity ratio [1]: > 4 | EC50 (SARS-CoV-2 [2]): > 50 µM | selectivity ratio [3]: > 4 | EC50 (SARS-CoV-2 [4]): > 50 µM

COc1ccc2c(c1)c(CC(=O)NCCCCC(=O)N[C@H](C(=O)N1C[C@H](O)C[C@H]1C(=O)N[C@@H](C)c1ccc(-c3scnc3C)cc1)C(C)(C)C)c(C)n2C(=O)c1ccc(Cl)cc1
CC50 (Vero C1008): > 200 µM | selectivity ratio [1]: > 4 | EC50 (SARS-CoV-2 [2]): > 50 µM | selectivity ratio [3]: > 4 | EC50 (SARS-CoV-2 [4]): > 50 µM
